# Tests used:
# [1] = Cytotoxicity against human MT4 cells by MTT assay; type: cell-based
# Procedure, shortened: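 Human lymphocyte MT-4 cultures were read by MTT in the MT-4/MTT format.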
# [2] = system: Human immunodeficiency virus 1; assay: Antiviral activity against HIV1 3B in MT4 cells assessed as inhibition of virus-induced cytopathic effect by MTT assay; type: functional, organism-based; conditions: Human immunodeficiency virus 1, 3B
# Procedure, shortened: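 Human lymphocyte MT-4 cultures were infected with HIV-1, and protection from virus-induced cytopathic effect was read by MTT.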
# [3] = target: T1, Human immunodeficiency virus type 1 integrase (Human immunodeficiency virus 1, UniProt Q7ZJM1); assay: Inhibition of HIV1 integrase DNA strand transfer activity
# [4] = target: T1, Human immunodeficiency virus type 1 integrase; assay: Inhibition of HIV1 integrase by overall integration assay
# [5] = target: T1, Human immunodeficiency virus type 1 integrase; assay: Inhibition of HIV1 integrase 3'-processing activity
# T1 sequence (Q7ZJM1 whole entry): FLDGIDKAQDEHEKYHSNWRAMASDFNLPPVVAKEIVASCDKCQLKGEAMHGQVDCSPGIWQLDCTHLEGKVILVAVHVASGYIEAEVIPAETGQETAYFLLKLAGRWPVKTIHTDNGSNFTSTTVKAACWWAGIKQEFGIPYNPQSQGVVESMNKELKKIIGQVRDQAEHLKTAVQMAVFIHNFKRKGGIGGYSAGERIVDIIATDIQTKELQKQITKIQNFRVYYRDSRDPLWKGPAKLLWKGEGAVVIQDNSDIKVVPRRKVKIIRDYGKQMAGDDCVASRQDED
IC50 [3],IC50 [4],IC50 [5],Structure (SMILES),CC50 [1],EC50 [2]
–,–,–,COc1cc2c(cc1Cc1cccc(Cl)c1F)c(=O)c(C(=O)O)cn2[C@H](CO)C(C)C,1.15 µM,0.00037 µM
–,–,–,O=C(O)c1cn(CCO)c2ccc(Cc3cccc(Cl)c3F)cc2c1=O,> 15 µM,–
> 100 µM,> 100 µM,–,O=C(O)c1cn(CCO)c2ccc(-c3ccccc3)cc2c1=O,44.9 µM,> 44.9 µM
0.2 µM,0.07 µM,–,O=C(O)c1cn(CCO)c2ccc(Cc3ccc(Cl)cc3Cl)cc2c1=O,5.3 µM,> 5.3 µM
1.3 µM,0.9 µM,–,O=C(O)c1cn(CCCO)c2ccc(Cc3ccc(Cl)cc3Cl)cc2c1=O,3.6 µM,> 3.6 µM
> 100 µM,86.9 µM,> 100 µM,O=C(O)c1cn(CCO)c2ccc(Oc3ccc(F)c(Cl)c3)cc2c1=O,9.9 µM,> 9.9 µM
> 100 µM,73.9 µM,> 100 µM,O=C(c1ccc2c(c1)c(=O)c(C(=O)O)cn2CCCO)c1ccc(Cl)cc1Cl,17.5 µM,> 17.5 µM
> 100 µM,54.9 µM,> 100 µM,O=C(c1ccc2c(c1)c(=O)c(C(=O)O)cn2CCCCO)c1ccc(Cl)cc1Cl,17 µM,> 17 µM
> 100 µM,71.9 µM,–,O=C(O)c1cn(CCO)c2ccc(/C=C/c3ccccc3)cc2c1=O,22.6 µM,> 22.6 µM
> 100 µM,> 100 µM,–,O=C(Nc1ccccc1)c1ccc2c(c1)c(=O)c(C(=O)O)cn2CCO,224 µM,> 224 µM
> 100 µM,9.7 µM,> 100 µM,CCn1cc(C(=O)O)c(=O)c2c1C(=O)C=C(Nc1cccc(Cl)c1F)C2=O,2.4 µM,> 2.4 µM
2.1 µM,1 µM,–,CCn1cc(C(=O)O)c(=O)c2c1C(=O)C=C(Nc1ccc(F)c(Cl)c1)C2=O,2.2 µM,> 2.2 µM
24.1 µM,10.8 µM,–,CN(C)CCn1cc(C(=O)O)c(=O)c2cc(Cc3ccc(Cl)cc3Cl)ccc21,5.2 µM,> 5.2 µM
> 100 µM,18.7 µM,> 100 µM,O=C(c1ccc2c(c1)c(=O)c(C(=O)O)cn2CCO)c1ccc(Cl)cc1Cl,21.1 µM,> 21.1 µM
1.6 µM,4.6 µM,–,CCn1cc(C(=O)O)c(=O)c2c1C(=O)C=C(Sc1ccccc1)C2=O,30 µM,> 30 µM
> 100 µM,> 100 µM,–,O=C(Nc1ccc2c(c1)c(=O)c(C(=O)O)cn2CCO)c1ccccc1,220 µM,> 220 µM
> 100 µM,> 100 µM,–,O=C(O)c1cn(CCO)c2ccc(Nc3cccc(Cl)c3F)cc2c1=O,27.4 µM,> 27.4 µM
> 100 µM,38 µM,> 100 µM,CCn1cc(C(=O)O)c(=O)c2cc(Nc3cccc(Cl)c3F)ccc21,9.8 µM,> 9.8 µM
58.7 µM,43.7 µM,–,CCn1cc(C(=O)O)c(=O)c2c1C(=O)C=CC2=O,42.8 µM,> 42.8 µM
18.5 µM,4.8 µM,–,O=C(O)c1cn(CCO)c2ccc(Sc3ccccc3)cc2c1=O,22.7 µM,> 22.7 µM
0.6 µM,0.05 µM,16.6 µM,O=C(O)c1cn(CCCCO)c2ccc(Cc3ccc(Cl)cc3Cl)cc2c1=O,4.2 µM,> 4.2 µM
> 100 µM,77.6 µM,> 100 µM,O=C(O)c1cn(CCO)c2ccc(-c3ccncc3)cc2c1=O,138 µM,> 138 µM
16.5 µM,5.6 µM,–,COCCn1cc(C(=O)O)c(=O)c2cc(Cc3ccc(Cl)cc3Cl)ccc21,4.2 µM,> 4.2 µM

# Reference: ChEMBL document CHEMBL1156566, “Investigations on the 4-quinolone-3-carboxylic acid motif. 1. Synthesis and structure-activity relationship of a class of human immunodeficiency virus type 1 integrase inhibitors” (J Med Chem, 2008)
